Experimental data as given in ChEMBL document CHEMBL1135690, “Benzodiazepine receptor ligands. 7. Synthesis and pharmacological evaluation of new 3-esters of the 8-chloropyrazolo[5,1-c][1,2,4]benzotriazine 5-oxide. 3-(2-Thienylmethoxycarbonyl) derivative: an anxioselective agent in rodents” (J Med Chem, 2002).

Assays:
[1] = Anticonvulsant activity electroshock induced convulsions and % lethality obtained at dose of 30 mg/kg; assay type: organism-based; set-up: dose 30 mg/kg; details: mouse, in vivo, read-out: Lethality
In short: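 Male CD-1 mice (22–24 g), groups of 10–16, dosed po in 1% carboxymethylcellulose at 10 mL/kg. Electroshock (40 mA, 0.2 s, 50 Hz) applied to the corneas 30 min after dosing. End point is tonic hind limb extension; % protection and % lethality are recorded against vehicle-treated mice (χ2 analysis).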

[2] = molecular target: GABA A receptor alpha-3/beta-2/gamma-2 (Rattus norvegicus, UniProt P18508+P20236+P63138); test: Displacement of [3H]Ro-151788 from rat GABA-A receptor alpha-3-beta-2-gamma-2 subunits expressed in HEK293 cells; assay type: cell-based
Mus musculus [3] = test: Anxiolytic activity in mice using light-dark box and % time spent in light was reported at 100 mg/kg peroral dose; assay type: functional; details: route oral
In short: (§1)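 Male CD-1 mice (22–24 g) given drug po in 1% carboxymethylcellulose (10 mL/kg). Each mouse placed in the centre of the lighted area facing away from the dark compartment and allowed to explore for 5 min; time spent in the illuminated side and number of transfers between compartments recorded. Tests run between 10:00 and 15:00.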

Mus musculus [4] = test: Motor coordination of mouse as number of falls in 30 sec was reported after 30 mg/kg peroral dose using rotarod test; assay type: functional; details: route oral
In short: (§2)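 Male CD-1 mice dosed po (suspension in 1% carboxymethylcellulose, 10 mL/kg). Rota rod turning at 24 rpm; falls from the rod counted over 30 s, 25 min after drug administration.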

Mus musculus [5] = test: Anxiolytic activity in mice using light-dark box and no. of transfers between compartments were reported at 10 mg/kg peroral dose; assay type: functional; details: route oral; in short: as §1
Mus musculus [6] = test: Percent anticonvulsant activity against pentylenetetrazole (PTZ)-induced attacks at 100 mg/kg peroral dose; assay type: functional; details: route oral
In short: (§3)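 Male CD-1 mice dosed po in 1% carboxymethylcellulose, 30 min before PTZ (90 mg/kg sc, in 0.9% saline). Occurrence of clonic generalized convulsions noted over 30 min; χ² analysis vs control mice.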

Mus musculus [7] = test: Anxiolytic activity in mice using light-dark box and % time spent in light was reported at 10 mg/kg peroral dose; assay type: functional; details: route oral; in short: as §1
Mus musculus [8] = test: Anxiolytic activity in mice using light-dark box and no. of transfers between compartments were reported at 100 mg/kg peroral dose; assay type: functional; details: route oral; in short: as §1
Mus musculus [9] = test: Anxiolytic activity in mice using light-dark box and no. of transfers between compartments were reported at 3 mg/kg peroral dose; assay type: functional; details: route oral; in short: as §1
Mus musculus [10] = test: Percent anticonvulsant activity against pentylenetetrazole (PTZ)-induced attacks at 1 mg/kg peroral dose; assay type: functional; details: route oral
In short: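 Male CD-1 mice are dosed po in 1% CMC (flumazenil ip). PTZ (90 mg/kg sc, in 0.9% saline) is injected 30 min later. Clonic generalized convulsions are scored over 30 min, with % protection compared with controls by χ2 analysis.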

Mus musculus [11] = test: Percent anticonvulsant activity against pentylenetetrazole (PTZ)-induced attacks at 10 mg/kg peroral dose; assay type: functional; details: route oral; in short: as §3
Mus musculus [12] = test: Anxiolytic activity in mice using light-dark box and % time spent in light was reported at 30 mg/kg peroral dose; assay type: functional; details: route oral; in short: as §1
Mus musculus [13] = test: Motor coordination of mouse as number of falls in 30 sec was reported after 3 mg/kg peroral dose using rotarod test; assay type: functional; details: route oral; in short: as §2
Mus musculus [14] = test: Motor coordination of mouse as number of falls in 30 sec was reported after 10 mg/kg peroral dose using rotarod test; assay type: functional; details: route oral
In short: (§4)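 Male CD-1 mice are dosed po in 1% CMC (flumazenil ip). Falls from a rota rod turning at 24 rpm are counted over 30 s, 25 min after drug administration, and compared with vehicle-treated mice. Means ± SEM.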

Mus musculus [15] = test: Percent anticonvulsant activity against pentylenetetrazole (PTZ)-induced attacks at 3 mg/kg peroral dose; assay type: functional; details: route oral; in short: as §3
Mus musculus [16] = test: Anxiolytic activity in mice using light-dark box and % time spent in light was reported at 3 mg/kg peroral dose; assay type: functional; details: route oral; in short: as §1
Mus musculus [17] = test: Motor coordination of mouse as number of falls in 30 sec was reported after 1 mg/kg peroral dose using rotarod test; assay type: functional; details: route oral; in short: as §4
Mus musculus [18] = test: (§5) Anxiolytic activity in mice using light-dark box and no. of transfers between compartments were reported at 1 mg/kg peroral dose; assay type: functional; details: route oral; in short: as §1
Mus musculus [19] = test: Percent anticonvulsant activity against pentylenetetrazole (PTZ)-induced attacks at 30 mg/kg peroral dose; assay type: functional; details: route oral; in short: as §3
Mus musculus [20] = test: Anxiolytic activity in mice using light-dark box and % time spent in light was reported at 1 mg/kg peroral dose; assay type: functional; details: route oral
In short: (§6)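 Light-dark box in male CD-1 mice. Ligands are given po in 1% CMC, flumazenil ip. Each mouse is placed in the centre of the lit area facing away from the dark one and explores for 5 min. Time in the illuminated side and number of transfers between compartments are recorded. Means ± SEM.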

Mus musculus [21] = test: Anticonvulsant activity electroshock induced convulsions in hind limb of mice at a dose of 30 mg/kg; assay type: functional, Hindlimb
In short: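 Male CD-1 mice (22–24 g); oral dosing as suspension in 1% carboxymethylcellulose (10 mL/kg), 30 min before corneal electroshock (40 mA, 0.2 s, 50 Hz). Groups of 10–16 mice; end point tonic hind limb extension; lethality also recorded; χ² analysis vs CMC-treated mice.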

[22] = molecular target: GABA-A receptor; anion channel; set-up: species or system Bos taurus
[23] = molecular target: T1, GABA-A receptor; alpha-1/beta-2/gamma-2 (Rattus norvegicus, UniProt P18508+P62813+P63138); test: (§7) Displacement of [3H]Ro-151788 from rat GABA-A receptor alpha-1-beta-2-gamma-2 subunits expressed in HEK293 cells; assay type: cell-based
In short: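 Membranes from HEK293 cells stably expressing recombinant rat GABA-A subtypes, homogenized in 10 mM potassium phosphate pH 7.4 and resuspended with 100 mM KCl. Incubation with 1–2 nM [3H]Ro15-1788 and test compound (10^-9–10^-5 M, at least six concentrations; DMSO ≤1%) for 1 h at 4 °C to equilibrium.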

[24] = Displacement of [3H]-Ro-15-1788 from rat GABA-A receptor alpha-2-beta-2-gamma-2 subunits expressed in HEK293 cells; assay type: cell-based
In short: (§8)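 Recombinant rat GABA-A subtypes are stably expressed in HEK293 cells grown in MEM/EBSS with 10% FCS at 37 °C. Membranes are made in 10 mM potassium phosphate pH 7.4 and resuspended with 100 mM KCl. Incubation uses 1–2 nM [3H]Ro15-1788 with compound at 10^-9–10^-5 M (≥6 concentrations), 1 h at 4 °C. […] Ki comes from Cheng–Prusoff, n=5, in triplicate.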

Mus musculus [25] = test: Anxiolytic activity in mice using light-dark box and no. of transfers between compartments were reported at 30 mg/kg peroral dose; assay type: functional; details: route oral; in short: as §1
Mus musculus [26] = test: Motor coordination of mouse as number of falls in 30 sec was reported after 100 mg/kg peroral dose using rotarod test; assay type: functional; details: route oral; in short: as §2
[27] = Displacement of [3H]Ro-151788 from rat GABA-A receptor alpha-5-beta-3-gamma-2 subunits expressed in HEK293 cells; assay type: cell-based; in short: as §8
[28] = molecular target: T1, GABA-A receptor; alpha-1/beta-2/gamma-2; test: as §7; assay type: cell-based; remark: listed apart in the source
Mus musculus [29] = test: Motor coordination of mouse as number of falls in 30 sec was reported after 0.3 mg/kg peroral dose using rotarod test; assay type: functional; details: route oral; in short: as §4
[30] = Anticonvulsant activity electroshock induced convulsions and % lethality obtained at dose of 10 mg/kg; details: mouse, in vivo
Mus musculus [31] = test: Anxiolytic activity in mice using light-dark box and no. of transfers between compartments were reported at 0.3 mg/kg peroral dose; assay type: functional; details: route oral; in short: as §6
Mus musculus [32] = test: as §5; assay type: functional; details: route oral; in short: as §6; remark: listed apart in the source
Mus musculus [33] = test: Anxiolytic activity in mice using light-dark box and no. of transfers between compartments were reported at 30 mg/kg intraperitoneal dose; assay type: functional
Mus musculus [34] = test: Anxiolytic activity in mice using light-dark box and no. of transfers between compartments were reported at 100 mg/kg intraperitoneal dose; assay type: functional
Mus musculus [35] = test: Motor coordination of mouse as number of falls in 30 sec was reported after 30 mg/kg intraperitoneal dose using rotarod test; assay type: functional; in short: as §4
Mus musculus [36] = test: Anxiolytic activity in mice using light-dark box and % time spent in light was reported at 100 mg/kg intraperitoneal dose; assay type: functional
Mus musculus [37] = test: Percent anticonvulsant activity against pentylenetetrazole (PTZ)-induced attacks at 30 mg/kg intraperitoneal dose.; assay type: functional
Mus musculus [38] = test: Anxiolytic activity in mice using light-dark box and % time spent in light was reported at 30 mg/kg intraperitoneal dose; assay type: functional
Mus musculus [39] = test: Motor coordination of mouse as number of falls in 30 sec was reported after 100 mg/kg intraperitoneal dose using rotarod test; assay type: functional; in short: as §4
Mus musculus [40] = test: Percent anticonvulsant activity against pentylenetetrazole (PTZ)-induced attacks at 100 mg/kg intraperitoneal dose.; assay type: functional

T1 sequence (P18508 whole entry): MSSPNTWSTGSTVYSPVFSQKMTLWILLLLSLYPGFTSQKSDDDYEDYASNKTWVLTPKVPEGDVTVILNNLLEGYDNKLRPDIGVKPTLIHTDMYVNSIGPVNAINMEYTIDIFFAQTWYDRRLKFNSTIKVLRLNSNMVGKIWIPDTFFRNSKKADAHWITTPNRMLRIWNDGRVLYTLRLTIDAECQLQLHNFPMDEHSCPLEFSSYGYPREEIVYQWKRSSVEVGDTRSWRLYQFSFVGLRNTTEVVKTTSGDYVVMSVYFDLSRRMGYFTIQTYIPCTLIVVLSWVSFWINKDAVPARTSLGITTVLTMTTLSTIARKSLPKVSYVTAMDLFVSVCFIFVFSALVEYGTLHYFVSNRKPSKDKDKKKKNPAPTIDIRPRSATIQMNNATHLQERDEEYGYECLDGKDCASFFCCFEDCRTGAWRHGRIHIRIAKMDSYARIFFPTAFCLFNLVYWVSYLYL
T1 sequence (P62813 whole entry): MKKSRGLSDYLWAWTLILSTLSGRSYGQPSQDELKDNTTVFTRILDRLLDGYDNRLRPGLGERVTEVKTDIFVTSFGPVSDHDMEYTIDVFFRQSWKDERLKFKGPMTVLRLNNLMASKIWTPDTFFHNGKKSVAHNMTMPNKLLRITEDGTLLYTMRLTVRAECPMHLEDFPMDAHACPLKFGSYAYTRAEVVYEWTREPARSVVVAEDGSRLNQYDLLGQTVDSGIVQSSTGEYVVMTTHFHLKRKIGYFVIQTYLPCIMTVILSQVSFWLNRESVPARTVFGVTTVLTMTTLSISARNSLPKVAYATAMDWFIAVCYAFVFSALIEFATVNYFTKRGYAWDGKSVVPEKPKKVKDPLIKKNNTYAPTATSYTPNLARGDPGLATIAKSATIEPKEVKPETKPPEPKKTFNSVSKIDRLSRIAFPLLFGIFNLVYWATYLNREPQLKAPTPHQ
T1 sequence (P63138 whole entry): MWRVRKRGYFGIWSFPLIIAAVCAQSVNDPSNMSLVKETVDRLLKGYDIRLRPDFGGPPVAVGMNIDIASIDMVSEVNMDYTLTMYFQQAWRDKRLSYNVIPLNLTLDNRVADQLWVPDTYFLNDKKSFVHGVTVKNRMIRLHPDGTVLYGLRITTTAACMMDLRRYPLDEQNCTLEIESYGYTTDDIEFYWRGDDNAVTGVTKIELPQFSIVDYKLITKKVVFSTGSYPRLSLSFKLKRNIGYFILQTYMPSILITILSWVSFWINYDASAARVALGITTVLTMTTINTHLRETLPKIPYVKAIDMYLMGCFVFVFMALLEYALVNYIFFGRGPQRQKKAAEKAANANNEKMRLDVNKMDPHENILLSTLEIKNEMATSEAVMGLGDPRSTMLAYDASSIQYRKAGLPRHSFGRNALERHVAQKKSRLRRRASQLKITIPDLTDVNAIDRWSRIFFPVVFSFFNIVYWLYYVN
Chain of GABA A receptor alpha-3/beta-2/gamma-2 (P18508 whole entry): as the sequence (P18508 whole entry) above
Chain of GABA A receptor alpha-3/beta-2/gamma-2 (P20236 whole entry): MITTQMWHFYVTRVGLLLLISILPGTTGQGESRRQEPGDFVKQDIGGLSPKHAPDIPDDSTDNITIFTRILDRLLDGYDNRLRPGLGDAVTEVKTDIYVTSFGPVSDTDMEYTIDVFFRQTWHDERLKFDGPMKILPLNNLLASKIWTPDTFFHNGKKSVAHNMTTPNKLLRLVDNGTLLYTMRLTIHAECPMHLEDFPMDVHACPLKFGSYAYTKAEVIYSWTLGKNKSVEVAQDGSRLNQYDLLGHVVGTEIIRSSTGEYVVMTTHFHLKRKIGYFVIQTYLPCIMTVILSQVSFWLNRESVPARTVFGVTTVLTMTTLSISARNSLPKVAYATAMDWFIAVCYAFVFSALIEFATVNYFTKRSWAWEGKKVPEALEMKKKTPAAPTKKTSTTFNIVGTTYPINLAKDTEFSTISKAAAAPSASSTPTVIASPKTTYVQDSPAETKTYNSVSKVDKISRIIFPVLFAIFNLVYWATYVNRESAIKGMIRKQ
Chain of GABA A receptor alpha-3/beta-2/gamma-2 (P63138 whole entry): as the sequence (P63138 whole entry) above

SMILES: O=C(OCc1cccs1)c1cnn2c1n[n+]([O-])c1ccc(Cl)cc12
- mortality [1]: 40%
- Ki [2]: 12 nM
- Activity (Mus musculus [3]): 157.1%
- No. of falls (Mus musculus [4]): 0.1
- No. of transfers (Mus musculus [5]): 16.6
- Activity (Mus musculus [6]): 20%
- Activity (Mus musculus [7]): 155.1%
- No. of transfers (Mus musculus [8]): 14.6
- No. of transfers (Mus musculus [9]): 15.6
- Activity (Mus musculus [10]): 20%
- Activity (Mus musculus [11]): 15.38%
- Activity (Mus musculus [12]): 144.3%
- No. of falls (Mus musculus [13]): 0.1
- No. of falls (Mus musculus [14]): 0.15
- Activity (Mus musculus [15]): 0%
- Activity (Mus musculus [16]): 170.8%
- No. of falls (Mus musculus [17]): 0.1
- No. of transfers (Mus musculus [18]): 21.1
- Activity (Mus musculus [19]): 40%
- Activity (Mus musculus [20]): 12.89%
- Activity (Mus musculus [21]): 0%
- Ki [22]: 6.8 nM
- Ki [23]: 3 nM
- Ki [24]: 26 nM
- No. of transfers (Mus musculus [25]): 20.5
- No. of falls (Mus musculus [26]): 0
- Ki [27]: 8.6 nM

SMILES: [O-][n+]1nc2c(-c3ccsc3)cnn2c2cc(Cl)ccc21
- Ki [2]: 33 nM
- Ki [28]: 4.1 nM
- Ki [24]: 12 nM
- Ki [27]: 18 nM

SMILES: CN1C(=O)CN=C(c2ccccc2)c2cc(Cl)ccc21 [DIAZEPAM]
- No. of falls (Mus musculus [29]): 0.39
- No. of transfers (Mus musculus [9]): 16.5
- Activity (Mus musculus [10]): 93.8%
- No. of falls (Mus musculus [13]): 1.6
- mortality [30]: 0%
- Activity (Mus musculus [15]): 100%
- No. of transfers (Mus musculus [31]): 22
- No. of transfers (Mus musculus [32]): 23.2
- Activity (Mus musculus [16]): 243.2%
- No. of falls (Mus musculus [17]): 0.78
- Activity (Mus musculus [20]): 159.3%
- Ki [24]: 7.8 nM
- Ki [27]: 9.8 nM

SMILES: CCOC(=O)c1ncn2c1CN(C)C(=O)c1cc(F)ccc1-2 [FLUMAZENIL]
- No. of transfers (Mus musculus [33]): 11.8
- No. of transfers (Mus musculus [34]): 15.2
- No. of falls (Mus musculus [35]): 0.33
- Activity (Mus musculus [36]): 119%
- Activity (Mus musculus [37]): 11.1%
- Activity (Mus musculus [38]): 90.36%
- No. of falls (Mus musculus [39]): 0.4
- Activity (Mus musculus [40]): 5.3%
